An excerpt weighted towards active compounds, which were near 5.6% of everything screened.
XBP1 UPR activ – activators of adaptive XBP1 UPR arm, primary screen, cell-based, CHO-XBP1 luciferase reporter, luminescence, uHTS; AID 463104, 2010; IRE1-XBP1 UPR activation; percent of tunicamycin response, DMSO as zero; 0.33% of 330,000 active; activation, % at 20 µM;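 active = versus positive control, 20 µM dose yields 30% or more activation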;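 also: 100% = tunicamycin at 10 µg/mL and 0% = DMSO only wells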
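Assay system: CHO-XBP1 luciferase reporter cells; Schedule: 6 h treatment, 37 °C; Detection: glow luminescence from Steady-Glo reagent; Benchmarks: high control tunicamycin 10 µg/mL final, low control DMSO vehicle only.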
CHOP UPR activ – activators of apoptotic CHOP UPR arm, primary screen, cell-based, CHO-CHOP luciferase reporter, luminescence, uHTS | UPR activation; percent of tunicamycin response over DMSO baseline | activation, % at 10 µM | 0.34% of 330,000 active | AID 449763, 2010;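 active = at 10 µM dose, activation of 40% or more, normalized to positive control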;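 also: 100% = tunicamycin at 10 µg/mL and 0% = DMSO alone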
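Assay system: CHO-CHOP cells, stable luciferase reporter of PERK-eIF2a-CHOP signalling / Buffer or medium: F12 plus 10% serum / Compound dosing: one dose, 10 µM in 0.5% DMSO / Times: 6 h compound treatment, 37 °C / Technique: luciferase luminescence / Read-out: % reporter activation, DMSO baseline versus tunicamycin full activation / Benchmarks: tunicamycin and DMSO controls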
NR3A LBD binder – binders of NR3A ligand-binding domain, primary screen, biophysical, differential scanning fluorimetry, uHTS; NR3A LBD differential scanning fluorimetry, Tm shift; 0% = protein alone, 100% = glycine-bound protein; AID 1259313, 2017; Glutamate receptor ionotropic, NMDA 3A (GRIN3A) ligand-binding domain; Tm shift relative to glycine control, % at 25 µM; 2.5% of 340,000 active;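 active = melting temperature shift of at least 10% of the positive control shift, at one fixed dose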
MPTP inh – mitochondrial permeability transition pore inhibitors, primary screen, biochemical, isolated mouse mitochondria, absorbance; Ca2+ swelling absorbance, 30 min; inhibition, % at 10 µM; 1.4% of 360,000 active;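 active = inhibition of 50% or more, scaled per plate between neutral and stimulator controls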;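 also: 0% = DMSO wells given calcium and 100% = 1 mM EGTA wells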
CHOP inh – inhibitors of CHOP promoter induction, primary screen, cell-based, unfolded protein response, luciferase reporter. inhibition, % at 10 µM. 3.8% of 220,000 active. CHO-K1 CHOP-promoter luciferase, tunicamycin-induced, 15-18 h;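 active = compounds that reduced the stress-induced luciferase reporter signal by more than about 70% of percent inhibition, limit read from the data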;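 also: 0% = tunicamycin plus vehicle and 100% = wells without tunicamycin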
aDG glyco act – activators of alpha-DG glycosylation, primary screen, uHTS, Pro5-aDG cells, AlphaScreen. alpha-DG glycosylation AlphaScreen (IIH6); 0% Pro5, 100% B10-LARGE cell signal. 0.22% of 360,000 active. AID 624168, 2012. activation, % at 10 µM;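 active = activation of at least 8% versus controls, or a plate z-score of at least 8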;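 also: Pro5 are CHO cells carrying HIG-tagged alpha-DG that lacks glycosylation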
Active calls of the source: *.

For COc1ccc(C(=O)NC(=S)N2CC(C)OC(C)C2)cc1OC (centres undefined) the results were XBP1 UPR activ -2.0, CHOP UPR activ -0.2, NR3A LBD binder 12.2*, MPTP inh 0.6, CHOP inh -1.7 and aDG glyco act -0.1.
Screening CCc1nc2c(OCc3ccc(C(=O)N(C)C)cc3)cccn2c1N(C)C(=O)c1ccc(C)cc1 returned MPTP inh -0.8 and aDG glyco act 0.3.
For Cc1ccc(CNC(=O)Cn2c(=O)c3sccc3n(Cc3ccc([N+](=O)[O-])cc3)c2=O)cc1 the results were XBP1 UPR activ 0.2, CHOP UPR activ 2.3, NR3A LBD binder 30.6*, MPTP inh -2.6, CHOP inh 55.1 and aDG glyco act 0.2.
Screening COc1cc(/C=C/C(=O)Nc2nnc(CC(C)C)s2)cc(OC)c1OC returned XBP1 UPR activ -3.4, CHOP UPR activ 2.8, NR3A LBD binder -0.5, MPTP inh 4.2, CHOP inh 90.2* and aDG glyco act 0.3.
Screening NNC(=O)c1cc2c(s1)CCCCCC2 returned XBP1 UPR activ -4.5, CHOP UPR activ -2.6, NR3A LBD binder -1.0, MPTP inh 3.7, CHOP inh 16.5 and aDG glyco act -0.3.
`Fc1ccc(-c2nc3nc4ccccc4nc3n2Cc2ccco2)cc1` gave XBP1 UPR activ 6.2, CHOP UPR activ 4.7, NR3A LBD binder 21.5*, MPTP inh -2.5, CHOP inh -18.6 and aDG glyco act -0.1.
Screening Cc1ccc(-c2cc(C(=O)N/N=C/c3c(C)nn(-c4ccccc4)c3C)n[nH]2)s1 returned NR3A LBD binder 14.8*, MPTP inh 0.1, CHOP inh -7.3 and aDG glyco act -0.2.
`CN(Cc1ccc(Cl)s1)C(=O)CCl` gave XBP1 UPR activ -4.6, CHOP UPR activ 17.1, NR3A LBD binder -1.2, MPTP inh 4.2, CHOP inh 104.9* and aDG glyco act 0.7.
`Cc1nn(C)cc1/C=N/NC(=S)Nc1ccc(Cl)cc1Cl` gave XBP1 UPR activ 1.6, CHOP UPR activ 1.3, NR3A LBD binder 18.0*, MPTP inh 1.3, CHOP inh -17.8 and aDG glyco act -0.1.
For O=C(NC1CC1)c1cc2cc3ccccc3nc2s1 the results were XBP1 UPR activ 2.4, CHOP UPR activ 4.7, NR3A LBD binder -10.6, MPTP inh 0.3 and aDG glyco act 0.0.
Screening COc1cc(C2N=C(c3ccccc3)NO2)cc(Br)c1O (centres undefined) returned XBP1 UPR activ 2.7, CHOP UPR activ 3.2, NR3A LBD binder -0.1, MPTP inh 1.4, CHOP inh -1.0 and aDG glyco act -0.2.
CNC(=O)c1[nH]nc2c1CCc1ccccc1-2 was read as XBP1 UPR activ 2.6, CHOP UPR activ 6.5, NR3A LBD binder -2.7, MPTP inh 0.1 and aDG glyco act 0.0.
For Cc1cc2cc(CCNC(=O)c3ccc(S(=O)(=O)N4CCOCC4)cc3)c(=O)[nH]c2cc1C the results were XBP1 UPR activ -2.4, CHOP UPR activ -2.8, NR3A LBD binder 0.0, MPTP inh 0.9, CHOP inh 70.6* and aDG glyco act -0.5.
O=C(CCCCCNc1nc(=S)[nH]c2ccccc12)NCCc1ccc(Cl)cc1 was read as XBP1 UPR activ -2.1, CHOP UPR activ -0.2, NR3A LBD binder -4.0, MPTP inh -0.9, CHOP inh 83.5* and aDG glyco act 0.1.
`O=C(Cn1cc([N+](=O)[O-])ccc1=O)N1CCc2ccccc21` gave XBP1 UPR activ -0.5, CHOP UPR activ 0.0, NR3A LBD binder -0.3, MPTP inh -0.4 and aDG glyco act -0.1.
For O=C(CNC(=O)C1CCCCC1)OCC(=O)c1cccc(Cl)c1 the results were XBP1 UPR activ -0.3, CHOP UPR activ -0.5, NR3A LBD binder -1.1, MPTP inh 0.1 and aDG glyco act 0.0.
For CCOc1ccc(C(=O)NCC(=O)NC(C)CCc2ccccc2)cc1OCC (centres undefined) the results were XBP1 UPR activ -3.2, CHOP UPR activ -2.9, NR3A LBD binder -0.8, MPTP inh 0.7 and aDG glyco act -0.6.
COc1ccc(NC(=O)N(C)C[C@H]2OCc3cn(nn3)CCCC(=O)N([C@@H](C)CO)C[C@@H]2C)cc1 was read as MPTP inh 1.3 and aDG glyco act -0.2.
`C=CCNC(=S)NNc1nc(Nc2ccccc2)nc(N2CCCCC2)n1` gave XBP1 UPR activ -0.9, CHOP UPR activ 5.4, NR3A LBD binder -10.1, MPTP inh -0.5, CHOP inh 73.9* and aDG glyco act 1.9.
Screening O=C1C=C(NC2=CC3OC(c4ccccc4)OCC3OC2=O)CCC1 (centres undefined) returned NR3A LBD binder 7.9, MPTP inh 4.3, CHOP inh 95.3* and aDG glyco act 0.3.
`S=c1nc[nH]c2c1sc1nc(-c3ccccc3)c3c(c12)CCCC3` gave XBP1 UPR activ 4.3, CHOP UPR activ -1.5, NR3A LBD binder 12.2*, MPTP inh 45.9, CHOP inh 24.9 and aDG glyco act -0.2.
Screening Oc1ccccc1-c1cc(-c2ccccc2)no1 returned XBP1 UPR activ -1.0, CHOP UPR activ 5.1, NR3A LBD binder 19.1*, MPTP inh 0.5, CHOP inh 43.6 and aDG glyco act -0.1.
For COc1ccc(OC)c(NC(=O)c2cc(-c3cc(C)ccc3O)n[nH]2)c1 the results were XBP1 UPR activ 2.5, CHOP UPR activ 3.5, NR3A LBD binder 37.4*, MPTP inh 5.0 and aDG glyco act -0.1.
CC(=O)c1c(C)[nH]c(C(=O)OCC(=O)Nc2ccc3[nH]c(=O)[nH]c3c2)c1C was read as XBP1 UPR activ -4.8, CHOP UPR activ 4.0, NR3A LBD binder 20.8*, MPTP inh -2.2 and aDG glyco act 0.8.
CCOc1ccc(NC(=O)COC(=O)C2C3CC4OC(=O)C2C4C3)cc1 (centres undefined) was read as XBP1 UPR activ 4.1, CHOP UPR activ 0.8, NR3A LBD binder -1.9, MPTP inh -1.8 and aDG glyco act 0.0.
COC(=O)CCC(C)C1CCC2C3C(OC(C)=O)CC4CC(O)CCC4(C)C3CC(O)C12C (centres undefined) was read as MPTP inh 0.3 and aDG glyco act 0.1.
CCOc1ccccc1CN1CCNC(=O)C1CC(=O)NCc1nc(C)cs1 (centres undefined) was read as XBP1 UPR activ -0.3, CHOP UPR activ -0.3, NR3A LBD binder -0.6, MPTP inh -1.7 and aDG glyco act 0.0.

Compound activity deposited in PubChem BioAssay by several laboratories.
